Results taken from ChEMBL document CHEMBL4732237, “Discovery of 4-alkoxy-2-aryl-6,7-dimethoxyquinolines as a new class of topoisomerase I inhibitors endowed with potent in vitro anticancer activity” (2021).

Test system: NCI/ADR-RES
Assay: Growth inhibition of human NCI/ADR-RES cells incubated for 48 hrs by sulforhodamine B assay
Format: functional
Settings: not given
In short: (§1)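 NCI five-dose screen (0.01–100 µM; five concentrations plus control). Cells grown in RPMI 1640/5% FBS/2 mM L-glutamine and preincubated 24 h, with time-zero plates TCA-fixed. Drug exposure 48 h at 37 °C, followed by SRB protein staining and reading at 515 nm. GI50 is the concentration at [(Ti-Tz)/(C-Tz)]×100 = 50.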
For `COc1cc2nc(-c3ccc(Cl)cc3)cc(OCCCN3CCCC3)c2cc1OC`, the GI50 was 0.683 µM.
Compound `COc1cc2nc(-c3ccc(C(F)(F)F)cc3)cc(OCCCN3CCOCC3)c2cc1OC` has a GI50 of 0.64 µM.
Work on `COc1cc2nc(-c3ccc(C(F)(F)F)cc3)cc(OCCCN3CCCC3)c2cc1OC` yielded a GI50 of 0.458 µM.
For `COc1cc2nc(-c3ccc(Cl)cc3)cc(OCCCN3CCC(O)CC3)c2cc1OC`, the GI50 was 0.925 µM.

Test system: SF-539
Assay: Growth inhibition of human SF-539 cells incubated for 48 hrs by sulforhodamine B assay
Format: functional
Settings: not given
In short: as §1
In the case of `COc1cc2nc(-c3ccc(Cl)cc3)cc(OCCCN3CCCC3)c2cc1OC`, the GI50 is reported as 2.44 µM.
Compound `COc1cc2nc(-c3ccc(C(F)(F)F)cc3)cc(OCCCN3CCCC3)c2cc1OC` has a GI50 of 1.87 µM.
For `COc1cc2nc(-c3ccc(Cl)cc3)cc(OCCCN3CCC(O)CC3)c2cc1OC`, the GI50 was 2.28 µM.

Test system: A498
Assay: Growth inhibition of human A498 cells incubated for 48 hrs by sulforhodamine B assay
Format: functional
Settings: not given
In short: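 NCI five-dose assay, with drug stocks in DMSO diluted in medium to five concentrations (10-fold or ½-log series). Cells in RPMI 1640/5% FBS were pre-incubated 24 h, and time-zero plates were TCA-fixed at drug addition. After 48 h at 37 °C, cells were TCA-fixed, SRB-stained and read at 515 nm. GI50 is from [(Ti-Tz)/(C-Tz)]×100 = 50, TGI from Ti = Tz, and LC50 from [(Ti-Tz)/Tz]×100 = -50.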
`COc1cc2nc(-c3ccc(Cl)cc3)cc(OCCCN3CCCC3)c2cc1OC` gave a GI50 of 2.19 µM.
`COc1cc2nc(-c3ccc(C(F)(F)F)cc3)cc(OCCCN3CCOCC3)c2cc1OC` showed a GI50 of 1.51 µM.
`COc1cc2nc(-c3ccc(C(F)(F)F)cc3)cc(OCCCN3CCCC3)c2cc1OC` gave a GI50 of 1.58 µM.
With `COc1cc2nc(-c3ccc(Cl)cc3)cc(OCCCN3CCC(O)CC3)c2cc1OC` the GI50 was 1.52 µM.

Test system: not listed separately
Assay: Growth inhibition of human Renal cancer cell line incubated for 48 hrs by sulforhodamine B assay
Format: functional
Settings: not given
In short: (§2)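 NCI-60 five-dose screen. Cells in RPMI 1640 with 5% FBS and 2 mM L-glutamine were plated at 5000–40,000 cells/well and preincubated 24 h at 37 °C, 5% CO2. Drugs in DMSO were given at five serial 10-fold or ½-log dilutions for 48 h. Adherent cells fixed with 10% TCA (final); suspension cells fixed after settling. SRB stained; A515. GI50 from [(Ti-Tz)/(C-Tz)]x100 = 50.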
`COc1cc2nc(-c3ccc(Cl)cc3)cc(OCCCN3CCCC3)c2cc1OC` showed an LC50 (concentration giving 50% net cell kill) of 28.9 µM and a TGI of 7.66 µM.
With `COc1cc2nc(-c3ccc(C(F)(F)F)cc3)cc(OCCCN3CCCC3)c2cc1OC` the LC50 (concentration giving 50% net cell kill) was 40.1 µM and the TGI was 10.2 µM.

Test system: IGROV-1
Assay: Growth inhibition of human IGROV-1 cells incubated for 48 hrs by sulforhodamine B assay
Format: functional
Settings: not given
In short: (§3)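 NCI five-dose screen covering 0.01–100 µM, prepared as 10-fold or ½-log dilutions from DMSO stock. Cells in RPMI 1640 with 5% FBS were exposed for 48 h at 37 °C after 24 h preincubation. Adherent cells were fixed with TCA (final 10%) and suspension cells were settled before fixing. Stain was SRB, read at 515 nm. GI50 = 50% reduction in net protein increase versus control, with Tz taken at drug addition.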
Work on `COc1cc2nc(-c3ccc(Cl)cc3)cc(OCCCN3CCCC3)c2cc1OC` yielded a GI50 of 0.881 µM.
In the case of `COc1cc2nc(-c3ccc(C(F)(F)F)cc3)cc(OCCCN3CCOCC3)c2cc1OC`, the GI50 is reported as 0.83 µM.
In the case of `COc1cc2nc(-c3ccc(C(F)(F)F)cc3)cc(OCCCN3CCCC3)c2cc1OC`, the GI50 is reported as 0.592 µM.
In the case of `COc1cc2nc(-c3ccc(Cl)cc3)cc(OCCCN3CCC(O)CC3)c2cc1OC`, the GI50 is reported as 0.923 µM.

Test system: Melanoma cell line
Assay: Growth inhibition of human Melanoma cell line incubated for 48 hrs by sulforhodamine B assay
Format: functional
Settings: not given
In short: as §2
Compound `COc1cc2nc(-c3ccc(Cl)cc3)cc(OCCCN3CCCC3)c2cc1OC` has an LC50 (50% lethal concentration) of 14.6 µM and a TGI of 4.26 µM.
Compound `COc1cc2nc(-c3ccc(C(F)(F)F)cc3)cc(OCCCN3CCCC3)c2cc1OC` has an LC50 (50% lethal concentration) of 23.7 µM and a TGI of 4.08 µM.

Test system: Colon cancer cell line
Assay: Growth inhibition of human colon cancer cell line incubated for 48 hrs by sulforhodamine B assay
Format: functional
Settings: not given
In short: as §2
`COc1cc2nc(-c3ccc(Cl)cc3)cc(OCCCN3CCCC3)c2cc1OC` gave an LC50 of 39.1 µM and a TGI of 8.31 µM.
Work on `COc1cc2nc(-c3ccc(C(F)(F)F)cc3)cc(OCCCN3CCCC3)c2cc1OC` yielded an LC50 of 50.4 µM and a TGI of 8.07 µM.

Test system: MOLT-4
Assay: Growth inhibition of human MOLT-4 cells incubated for 48 hrs by sulforhodamine B assay
Format: functional
Settings: not given
In short: as §1
`COc1cc2nc(-c3ccc(Cl)cc3)cc(OCCCN3CCCC3)c2cc1OC` showed a GI50 of 1.5 µM.
`COc1cc2nc(-c3ccc(C(F)(F)F)cc3)cc(OCCCN3CCOCC3)c2cc1OC` showed a GI50 of 2.51 µM.
`COc1cc2nc(-c3ccc(C(F)(F)F)cc3)cc(OCCCN3CCCC3)c2cc1OC` gave a GI50 of 0.994 µM.
For `COc1cc2nc(-c3ccc(Cl)cc3)cc(OCCCN3CCC(O)CC3)c2cc1OC`, the GI50 was 1.8 µM.

Test system: not listed separately
Assay: Growth inhibition of human Prostate tumor cell line incubated for 48 hrs by sulforhodamine B assay
Format: functional
Settings: not given
In short: as §2
For `COc1cc2nc(-c3ccc(Cl)cc3)cc(OCCCN3CCCC3)c2cc1OC`, the LC50 (concentration killing 50% of cells) was 39.6 µM and the TGI was 12.1 µM.
`COc1cc2nc(-c3ccc(C(F)(F)F)cc3)cc(OCCCN3CCCC3)c2cc1OC` gave an LC50 (concentration killing 50% of cells) of 89.5 µM and a TGI of 16.8 µM.

Test system: not listed separately
Assay: Growth inhibition of human leukemia cell line incubated for 48 hrs by sulforhodamine B assay
Format: functional
Settings: leukaemia cell line
In short: as §2
`COc1cc2nc(-c3ccc(Cl)cc3)cc(OCCCN3CCCC3)c2cc1OC` gave an LC50 of 32 µM and a TGI of 4.99 µM.
`COc1cc2nc(-c3ccc(C(F)(F)F)cc3)cc(OCCCN3CCCC3)c2cc1OC` showed an LC50 of 81.6 µM and a TGI of 6.17 µM.

Test system: OVCAR-4
Assay: Growth inhibition of human OVCAR-4 cells incubated for 48 hrs by sulforhodamine B assay
Format: functional
Settings: not given
In short: as §1
Work on `COc1cc2nc(-c3ccc(Cl)cc3)cc(OCCCN3CCCC3)c2cc1OC` yielded a GI50 of 3 µM.
Compound `COc1cc2nc(-c3ccc(C(F)(F)F)cc3)cc(OCCCN3CCOCC3)c2cc1OC` has a GI50 of 10.3 µM.
`COc1cc2nc(-c3ccc(C(F)(F)F)cc3)cc(OCCCN3CCCC3)c2cc1OC` showed a GI50 of 3.71 µM.
With `COc1cc2nc(-c3ccc(Cl)cc3)cc(OCCCN3CCC(O)CC3)c2cc1OC` the GI50 was 4.34 µM.

Test system: CNS carcinoma cell
Assay: Growth inhibition of human CNS carcinoma cell incubated for 48 hrs by sulforhodamine B assay
Format: functional
Settings: not given
In short: as §2
Work on `COc1cc2nc(-c3ccc(Cl)cc3)cc(OCCCN3CCCC3)c2cc1OC` yielded an LC50 of 33.5 µM and a TGI of 10.1 µM.
`COc1cc2nc(-c3ccc(C(F)(F)F)cc3)cc(OCCCN3CCCC3)c2cc1OC` gave an LC50 of 44.9 µM and a TGI of 11.7 µM.

Test system: Ovarian cancer cell line
Assay: Growth inhibition of human Ovarian cancer cell line incubated for 48 hrs by sulforhodamine B assay
Format: functional
Settings: not given
In short: as §2
Work on `COc1cc2nc(-c3ccc(Cl)cc3)cc(OCCCN3CCCC3)c2cc1OC` yielded an LC50 of 55.1 µM and a TGI of 14.8 µM.
`COc1cc2nc(-c3ccc(C(F)(F)F)cc3)cc(OCCCN3CCCC3)c2cc1OC` gave an LC50 of 81 µM and a TGI of 28.1 µM.

Test system: M14
Assay: Growth inhibition of human M14 cells incubated for 48 hrs by sulforhodamine B assay
Format: functional
Settings: not given
In short: as §3
For `COc1cc2nc(-c3ccc(Cl)cc3)cc(OCCCN3CCCC3)c2cc1OC`, the GI50 was 0.402 µM.
`COc1cc2nc(-c3ccc(C(F)(F)F)cc3)cc(OCCCN3CCOCC3)c2cc1OC` gave a GI50 of 0.355 µM.
Work on `COc1cc2nc(-c3ccc(C(F)(F)F)cc3)cc(OCCCN3CCCC3)c2cc1OC` yielded a GI50 of 0.336 µM.
For `COc1cc2nc(-c3ccc(Cl)cc3)cc(OCCCN3CCC(O)CC3)c2cc1OC`, the GI50 was 0.591 µM.

Test system: CCRF-CEM
Assay: Growth inhibition of human CCRF-CEM cells incubated for 48 hrs by sulforhodamine B assay
Format: functional
Settings: not given
In short: as §3
Work on `COc1cc2nc(-c3ccc(Cl)cc3)cc(OCCCN3CCCC3)c2cc1OC` yielded a GI50 of 2.14 µM.
`COc1cc2nc(-c3ccc(C(F)(F)F)cc3)cc(OCCCN3CCOCC3)c2cc1OC` gave a GI50 of 2.79 µM.
`COc1cc2nc(-c3ccc(C(F)(F)F)cc3)cc(OCCCN3CCCC3)c2cc1OC` gave a GI50 of 1.08 µM.
`COc1cc2nc(-c3ccc(Cl)cc3)cc(OCCCN3CCC(O)CC3)c2cc1OC` gave a GI50 of 2.65 µM.

Test system: not listed separately
Assay: Growth inhibition of human Breast cancer cell line incubated for 48 hrs by sulforhodamine B assay
Format: functional
Settings: not given
In short: as §2
Work on `COc1cc2nc(-c3ccc(Cl)cc3)cc(OCCCN3CCCC3)c2cc1OC` yielded an LC50 of 29.6 µM and a TGI of 5.8 µM.
`COc1cc2nc(-c3ccc(C(F)(F)F)cc3)cc(OCCCN3CCCC3)c2cc1OC` gave an LC50 of 40.8 µM and a TGI of 6.8 µM.

Test system: not listed separately
Assay: Growth inhibition of human Non-small cell lung cancer cell line incubated for 48 hrs by sulforhodamine B assay
Format: functional
Settings: not given
In short: as §2
Work on `COc1cc2nc(-c3ccc(Cl)cc3)cc(OCCCN3CCCC3)c2cc1OC` yielded an LC50 (concentration killing 50% of cells) of 39.7 µM and a TGI of 10.4 µM.
Compound `COc1cc2nc(-c3ccc(C(F)(F)F)cc3)cc(OCCCN3CCCC3)c2cc1OC` has an LC50 (concentration killing 50% of cells) of 57.9 µM and a TGI of 12.7 µM.
